Data as given in ChEMBL document CHEMBL1124543, “Antiulcer agents. 4. Conformational considerations and the antiulcer activity of substituted imidazo[1,2-a]pyridines and related analogues” (1989).

Experiments:
Assay type in all cases: functional
Canis familiaris [1] = experiment: Inhibition of histamine stimulated gastric acid secretion in adult mongrel dogs at 8 mg/kg compound administered perorally; settings: Canis lupus familiaris, Stomach, route oral
Method in brief: (§1)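 Heidenhain pouch mongrel dogs receiving histamine infusion; compound given orally by gavage 1 h after infusion began. Acid output from 30-min collections (volume, titrated aliquot) summed for 3 h after dosing, each dog its own control. ED50 derived by linear regression from percent inhibition across doses.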

Rattus norvegicus [2] = experiment: Antisecretory activity of intraperitoneally injected compound (40 mg/kg) in pylorus-ligated rat
Method in brief: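 Rats fasted 24 h, anesthetized, pylorus ligated; compound in 2.5% Tween 80 given ip (0.5 mL/200 g) at ligation. Killed 4 h later; gastric contents volume recorded, aliquots titrated with 0.1 N NaOH for acid output. Six rats per compound, eight controls; percent inhibition computed, Student's t test.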

Canis familiaris [3] = experiment: Inhibition of histamine stimulated gastric acid secretion in adult mongrel dogs at 1 mg/kg i.v.; settings: Canis lupus familiaris, Stomach, route intravenous
Method in brief: (§2)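 Mongrel dogs with surgically prepared Heidenhain pouches under histamine infusion; compound given iv (0.1–5 mg/kg) 1 h after infusion start. Pouch juice collected every 30 min, volume recorded, aliquot titrated for acid; outputs summed over 3 h post-dose, compared with the same animal's control. ED50 by linear regression.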

Canis familiaris [4] = experiment: Inhibition of histamine stimulated gastric acid secretion in adult mongrel dogs at 5 mg/kg i.v.; settings: Canis lupus familiaris, Stomach, route intravenous; method in brief: as §2
Canis familiaris [5] = experiment: Inhibition of histamine stimulated gastric acid secretion in adult mongrel dogs at 2 mg/kg i.v.; settings: Canis lupus familiaris, Stomach, route intravenous; method in brief: as §2
Canis familiaris [6] = experiment: Inhibition of histamine stimulated gastric acid secretion in adult mongrel dogs at 2 mg/kg compound administered perorally; settings: Canis lupus familiaris, Stomach, route oral; method in brief: as §1
Rattus norvegicus [7] = experiment: Effective dose inhibiting ethanol-induced lesions was determined 1 h, after oral administration of absolute ethanol in rat
Method in brief: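 Rats fasted and water-deprived 20 h; compound in 0.4% methylcellulose/saline given orally (1–30 mg/kg) 30 min before oral absolute ethanol (1 mL). Killed 1 h after ethanol; stomach opened along greater curvature, linear hemorrhagic lesion lengths summed per stomach. ED50 for lesion inhibition by regression analysis.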

Canis familiaris [8] = experiment: Inhibition of histamine stimulated gastric acid secretion in adult mongrel dogs at 4 mg/kg administered perorally; settings: Canis lupus familiaris, Stomach, route oral; method in brief: as §1
Canis familiaris [9] = experiment: Effective dose required to reduce acid out put when administered perorally in dog; settings: Canis lupus familiaris, po; method in brief: as §1
Canis familiaris [10] = experiment: Inhibition of histamine stimulated gastric acid secretion in adult mongrel dogs at 0.1 mg/kg compound administered intravenously; settings: Canis lupus familiaris, Stomach, route intravenous; method in brief: as §2
Canis familiaris [11] = experiment: Effective dose required to reduce acid out put when administered intravenously in dog; settings: Canis lupus familiaris, iv; method in brief: as §2
Canis familiaris [12] = experiment: Effective dose required to reduce acid out put when administered perorally in dog;Value ranges from (2.3-58.2); settings: Canis lupus familiaris, po; method in brief: as §1
Canis familiaris [13] = experiment: Effective dose required to reduce acid out put when administered intravenously in dog;Value ranges from […]; settings: Canis lupus familiaris, iv; method in brief: as §2
Canis familiaris [14] = experiment: Effective dose required to reduce acid out put when administered perorally in dog;Value ranges from(1.6-13.4).; settings: Canis lupus familiaris, po; method in brief: as §1

| Compound | inhibition in vivo at 8 mg/kg (Canis familiaris [1]) [%] | Inhibition (Rattus norvegicus [2]) [%] | inhibition in vivo at 1 mg/kg (Canis familiaris [3]) [%] | inhibition in vivo at 5 mg/kg (Canis familiaris [4]) [%] | inhibition in vivo at 2 mg/kg (Canis familiaris [5]) [%] | ED50 (Rattus norvegicus [7]) [mg/kg] | inhibition in vivo at 4 mg/kg (Canis familiaris [8]) [%] | other results |
| --- | --- | --- | --- | --- | --- | --- | --- | --- |
| Cc1nc2c(/C=C\c3ccccc3)cccn2c1N | 4 | 83 | 66 | 67 | 62 | 23 | – | inhibition in vivo at 2 mg/kg (Canis familiaris [6]): 0% |
| Cc1nc2c(/C=C/Cc3ccccc3)cccn2c1CC#N | 82 | – | 69 | 78 | – | 4 | 53 | ED50 (Canis familiaris [9]): 4 mg/kg; inhibition in vivo at 0.1 mg/kg (Canis familiaris [10]): 9%; ED50 (Canis familiaris [11]): 1 mg/kg; inhibition in vivo at 2 mg/kg (Canis familiaris [6]): 43% |
| Cc1nc2cccc(/C=C/c3ccccc3)n2c1C | – | – | – | 0 | – | 5.5 | 0 | – |
| Cc1nc2c(/C=C\Cc3ccccc3)cccn2c1C | 54 | 96 | 24 | – | 47 | 6.6 | 13 | – |
| C(=C/c1cccn2c3c(nc12)CCC3)/c1ccccc1 | – | 24 | – | 8 | – | 5.2 | – | – |
| Cc1nc2ccc(/C=C/c3ccccc3)cn2c1C | 0 | 55 | – | 0 | – | 1.7 | – | – |
| Cc1nc2c(/C=C\c3ccccc3)nccn2c1C | 0 | 74 | – | 0 | – | 5.2 | – | – |
| Cc1nc2c(CCc3ccccc3)cccn2c1N | – | – | – | – | – | – | – | inhibition in vivo at 0.1 mg/kg (Canis familiaris [10]): 26%; ED50 (Canis familiaris [11]): 1 mg/kg; ED50 (Canis familiaris [12]): 6.7 mg/kg |
| Cc1nc2cc(/C=C/c3ccccc3)ccn2c1C | 0 | 40 | – | 0 | – | – | – | – |
| Cc1nc2c(OCc3ccccc3)cccn2c1C | 26 | 99 | 90 | – | – | 10 | 0 | – |
| Cc1nc2c(C/C=C\c3ccccc3)cccn2c1N | 0 | 4 | – | 20 | – | 6.4 | – | – |
| Cc1nc2c(C#Cc3ccccc3)nccn2c1C | 11 | 0 | – | 0 | – | 3.7 | – | – |
| C/C(=C\c1cccn2c(C)c(C)nc12)c1ccccc1 | 37 | 98 | 72 | – | 65 | – | 17 | – |
| Cc1nc2c(/C=C\Cc3ccccc3)cccn2c1N | – | 52 | 32 | – | – | 8.6 | 0 | – |
| C/C(=C\c1ccccc1)c1cccn2c(C)c(C)nc12 | 29 | 71 | – | – | 44 | 5 | – | – |
| Cc1nc2c(/C=C\c3ccccc3)cccn2c1CC#N | 41 | 49 | 79 | – | 76 | 2 | 0 | – |
| Cc1nc2c(/C=C/c3ccccc3)cccn2c1C | 3 | 39 | – | – | 26 | 10.4 | – | – |
| Cc1nc2c(/C=C/c3ccccc3)cccn2c1N | 6 | 33 | – | 0 | 24 | 13 | – | – |
| Cc1nc2c(/C=C\c3ccccc3)cccn2c1C | 74 | 83 | 62 | 86 | 76 | – | 37 | ED50 (Canis familiaris [9]): 4.8 mg/kg; ED50 (Canis familiaris [11]): 0.7 mg/kg; inhibition in vivo at 2 mg/kg (Canis familiaris [6]): 25% |
| Cc1nc2c3c(ccn2c1CC#N)CCC(c1ccccc1)O3 (stereo not given) | – | – | – | – | – | 1.7 | – | ED50 (Canis familiaris [13]): 0.06 mg/kg; ED50 (Canis familiaris [14]): 3.7 mg/kg |
| CCc1c(C)nc2c(/C=C\c3ccccc3)cccn12 | 21 | 65 | – | – | 12 | 0.8 | – | – |
| Cc1nc2c(/C=C\c3ccsc3)cccn2c1C | 79 | 54 | 64 | – | 82 | 24 | 38 | ED50 (Canis familiaris [9]): 4.8 mg/kg; inhibition in vivo at 2 mg/kg (Canis familiaris [6]): 5% |
| C(=C/c1cccn2c3c(nc12)CCCC3)/c1ccccc1 | – | 62 | – | – | 0 | 7.3 | – | – |
| Cc1nc2c(/C=C/c3ccccc3)cccn2c1CC#N | 2 | 18 | – | 18 | 0 | 3 | – | – |
| Cc1nc2c(C/C=C/c3ccccc3)cccn2c1CC#N | – | 27 | – | 4 | – | 12 | – | – |
| CCc1nc2c(/C=C\c3ccccc3)cccn2c1C | 21 | 96 | – | – | 42 | – | – | – |
| Cc1nc2c(C/C=C\c3ccccc3)cccn2c1C | 0 | 58 | – | 0 | – | 5.5 | – | – |
